{"source": "PubChem BioAssay AID623987", "about": "(Broad Institute, 2012)", "note": "Active and inactive are the calls of the source.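 Rule for the calls: active = compounds lowering cell ATP light, with fitted IC50 at most twice the top tested dose; inconclusive = flat curve losing 30 to 70% signal, or poor fit; inactive = the rest.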", "data": [{"test_system": "HeLa viability, CellTiter-Glo ATP luminescence", "experiment": "mammalian cell viability loss in HeLa – CellTiter-Glo luminescence, dry powder, set 3, cytotoxicity control for pyoverdine/PvdQ inhibitor project, dose response (AID 623987)", "conditions": "not given", "outline": "(§1)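 Test system: HeLa cells; amount: 2,500 HeLa cells per well; schedule: cells grown 24 h at 37 °C before dosing, 48 h compound exposure; buffer or medium: phenol red-free DMEM with 10% fetal bovine serum; technique: CellTiter-Glo luminescence measuring cellular ATP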", "values": [{"compound": "CN(C)CCCC(C#N)c1ccc(F)cc1", "note": "(stereo not given)", "IC50": "> 240 µM (inactive)"}, {"compound": "COCCC(C#N)c1ccc(Cl)cc1", "note": "(stereo not given)", "IC50": "94.2 µM"}, {"compound": "N#CC(c1ccc(C(F)(F)F)c(Cl)n1)c1ccccc1OC(F)(F)F", "note": "(stereo not given)", "IC50": "> 240 µM (inactive)"}, {"compound": "N#CC(c1ccc(F)cc1)c1cccc(Cl)n1", "note": "(stereo not given)", "IC50": "> 240 µM (inactive)"}, {"compound": "COCCOCCC(C#N)c1ccc(Cl)cc1", "note": "(stereo not given)", "IC50": "> 240 µM (inactive)"}, {"compound": "N#CC1c2ccc(Cl)cc2CCc2cccnc21", "note": "(stereo not given)", "IC50": "> 240 µM (inactive)"}, {"compound": "N#CC(c1cccc(C(F)(F)F)n1)c1ccc(Cl)cc1F", "note": "(stereo not given)", "IC50": "> 240 µM (inactive)"}, {"compound": "N#CC(c1ccc(Cl)cc1)c1ncccc1Cl", "note": "(stereo not given)", "IC50": "> 240 µM (inactive)"}, {"compound": "CCCCC(C#N)c1ccccn1", "note": "(stereo not given)", "IC50": "> 240 µM (inactive)"}]}, {"test_system": "not listed separately", "experiment": "mammalian cell viability loss in HeLa – CellTiter-Glo luminescence, dry powder, set 3, cytotoxicity control for pyoverdine/PvdQ inhibitor project, dose response (AID 623987)", "conditions": "HeLa viability, CellTiter-Glo ATP luminescence; at 120 µM (top of the series)", "outline": "as §1", "values": [{"compound": "N#CC(c1ccc(Cl)cc1)N1CCCC1", "note": "(stereo not given)", "activity change, negative = toxicity": "24% (inactive)"}, {"compound": "Clc1ccc(C(c2cccc(Cl)n2)c2nn[nH]n2)cc1", "note": "(stereo not given)", "activity change, negative = toxicity": "1.4% (inactive)"}, {"compound": "CN(C)CCCC(C#N)c1ccc(Cl)cc1", "note": "(stereo not given)", "activity change, negative = toxicity": "6.74% (inactive)"}, {"compound": "N#CC(c1ccc(Cl)cc1)c1cccc(Cl)n1", "note": "(stereo not given)", "activity change, negative = toxicity": "3.78% (inactive)"}, {"compound": "N#Cc1cccc(C(C#N)c2ccc(F)cc2)n1", "note": "(stereo not given)", "activity change, negative = toxicity": "-2.4% (inactive)"}, {"compound": "CCCCC(C#N)c1ccc(Cl)cc1", "note": "(stereo not given)", "activity change, negative = toxicity": "7.6% (inactive)"}, {"compound": "CCCCC(c1ccc(Cl)cc1)c1nn[nH]n1", "note": "(stereo not given)", "activity change, negative = toxicity": "9.15% (inactive)"}, {"compound": "CCCCC(C#N)c1ccc(Cl)cn1", "note": "(stereo not given)", "activity change, negative = toxicity": "13.2% (inactive)"}, {"compound": "N#CC(c1ccc(Cl)cc1)c1cccc(C(F)(F)F)n1", "note": "(stereo not given)", "activity change, negative = toxicity": "4.48% (inactive)"}, {"compound": "N#CC(c1ccc(F)cc1)c1cccc(C(F)(F)F)n1", "note": "(stereo not given)", "activity change, negative = toxicity": "5.55% (inactive)"}, {"compound": "CCCCC(C#N)c1ccc(F)cc1", "note": "(stereo not given)", "activity change, negative = toxicity": "-1.79% (inactive)"}, {"compound": "COCCC(C#N)c1ccc(F)cc1", "note": "(stereo not given)", "activity change, negative = toxicity": "4.64% (inactive)"}, {"compound": "CCCCC(C#N)c1ccc(F)cn1", "note": "(stereo not given)", "activity change, negative = toxicity": "1.98% (inactive)"}, {"compound": "N#CC(c1ccc(Cl)cc1)c1ccccn1", "note": "(stereo not given)", "activity change, negative = toxicity": "0.002% (inactive)"}, {"compound": "COCCOCCC(C#N)c1ccc(F)cc1", "note": "(stereo not given)", "activity change, negative = toxicity": "5.01% (inactive)"}, {"compound": "COCCNC(C#N)c1ccc(Cl)cc1", "note": "(stereo not given)", "activity change, negative = toxicity": "-1.45% (inactive)"}]}]}
